The record followed here is ChEMBL document CHEMBL3351414, “Novel 9'-substituted-noscapines: synthesis with Suzuki cross-coupling, structure elucidation and biological evaluation” (Eur J Med Chem, 2014).

The test system of experiment [1] is HeLa. Nature of the experiment: Effect on PCM1 protein in human HeLa cells assessed as accumulation of pericentriolar material at 25 uM after 24 hrs by immunofluorescence microscopy. Type of experiment: functional, cell-based. The gist of the method: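 After 24 h at 25 µM, HeLa cells were stained with anti-PCM1 and Alexa-conjugated secondary antibody, with phalloidin-tetramethylrhodamine B for actin and DAPI for nuclei. Cells were imaged by confocal microscopy at 60×.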

Experiment [2] concerns Jurkat. The experiment in a line: Antiproliferative activity against human Jurkat cells assessed as reduction in cell viability after 72 hrs by MTT assay. Type of experiment: functional, cell-based. The gist of the method:
(§1)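 Cells kept in RPMI-1640 (Jurkat, SEM, RS4;11) or DMEM (A549, HeLa, IGROV-1, HT-29) with 10% FBS plus penicillin/streptomycin. 8×10^3 cells per well were left 18 h at 37 °C in 5% CO2. Medium was then replaced with fresh medium holding graded compound concentrations from 10 mM DMSO stocks. Cells were incubated 72 h and viability read by MTT. IC50 is the mean ± SEM from dose–response curves of at least three independent experiments.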
(In general: Tetrazolium assays rely on reduction of a dye to a coloured formazan, in cell work by metabolically active cells.)

Experiment [3] is described as follows: Antiproliferative activity against human RS4:11 cells assessed as reduction in cell viability after 72 hrs by MTT assay. In kind it is functional, cell-based. The conditions noted are these: RS4-11, 72 h. The gist of the method:
as §1

In experiment [4] the test system is IGROV-1. The experiment in a line: Antiproliferative activity against human IGROV1 cells assessed as reduction in cell viability after 72 hrs by MTT assay. In kind it is functional, cell-based. The conditions noted are these: IGROV-1, 72 h. The gist of the method:
as §1

The test system of experiment [5] is HT-29. Nature of the experiment: Antiproliferative activity against human HT-29 cells assessed as reduction in cell viability after 72 hrs by MTT assay. In kind it is functional, cell-based. The conditions noted are these: HT-29, 72 h. The gist of the method: as §1
The subject of experiment [6] is PBL. The experiment in a line: Cytotoxicity against resting human PBLs assessed as reduction in cell growth. Type of experiment: cell-based. The gist of the method:
(§2)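 Peripheral blood lymphocytes from healthy donors, tested either resting (no PHA) or PHA-stimulated. Value is the concentration reducing cell growth by 50%, mean ± SEM of three separate experiments.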

The test system of experiment [7] is PBL. The experiment in a line: Cytotoxicity against PHA-stimulated human PBLs assessed as reduction in cell growth. In kind it is cell-based. The gist of the method:
as §2

A short description of experiment [8]: Antiproliferative activity against human SEM cells assessed as reduction in cell viability after 72 hrs by MTT assay. Type of experiment: functional, cell-based. The gist of the method: as §1
Experiment [9] has as its system LoVo. Nature of the experiment: Antiproliferative activity against human LoVo cells assessed as reduction in cell viability after 72 hrs by MTT assay. In kind it is functional, cell-based.
Experiment [10] has as its system A549. The experiment in a line: Antiproliferative activity against human A549 cells assessed as reduction in cell viability after 72 hrs by MTT assay. Type of experiment: functional, cell-based. The conditions noted are these: A549, 72 h. The gist of the method:
as §1

Experiment [11] has as its system CCRF-CEM. The experiment in a line: Antiproliferative activity against human CEM cells assessed as reduction in cell viability after 72 hrs by MTT assay. In kind it is functional, cell-based.
Experiment [12] has as its target T1, Tubulin (Bos taurus, UniProt Q6B856+Q862L2+Q862F3). Nature of the experiment: Inhibition of bovine brain tubulin assessed as extent of assembly preincubated for 15 mins by turbidimetry. The gist of the method: (§3)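 Bovine brain tubulin at 10 µM (1.0 mg/mL) in 0.8 M monosodium glutamate pH 6.6 with 4% DMSO and varying compound was preincubated 15 min at 30 °C, then chilled. GTP was added to 0.4 mM final and the temperature jumped from 0 to 30 °C. Turbidity was followed at 350 nm, scoring either maximum rate or extent of assembly at 20 min.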

Experiment [13] addresses T1, Tubulin. Nature of the experiment: Inhibition of bovine brain tubulin assessed as rate of assembly preincubated for 15 mins by turbidimetry. The gist of the method: as §3
Experiment [14] concerns the target T1, Tubulin. The experiment in a line: Displacement of [3H]colchicine from bovine brain tubulin assessed as rate of assembly after 10 mins by liquid scintillation counting. (In a radioligand displacement assay an active substance lowers the binding of a labelled ligand.)
Experiment [15] concerns HeLa. The experiment in a line: Antiproliferative activity against human HeLa cells assessed as reduction in cell viability after 72 hrs by MTT assay. Type of experiment: functional, cell-based. The gist of the method: as §1
Experiment [16] addresses Tubulin (Bos taurus) (UniProt Q6B856+Q862L2+Q862F3). Nature of the experiment: Displacement of [3H]colchicine from bovine brain tubulin at 500 uM after 10 mins by liquid scintillation counting.
Experiment [17] has as its system CA46. The experiment in a line: Cell cycle arrest in human CA46 cells assessed as reduction in mitotic index by Giemsa staining method relative to control. Type of experiment: functional. Details: scale not given: the % may be the effect or the level left. The gist of the method: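 CA46 Burkitt lymphoma cells grown in RPMI 1640 with 17% FBS and 2 mM L-glutamine at 37 °C, 5% CO2, treated 16 h. Cells were swollen 10 min in half-strength PBS, fixed in 0.5% acetic acid–1.5% ethanol, then spread from 25% acetic acid/75% ethanol. Slides were Giemsa-stained. Mitotic cells were those with condensed chromosomes and no nuclear membrane, with ≥200 cells counted per condition.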

For experiment [18], the system named is CA46. Nature of the experiment: Cell cycle arrest in human CA46 cells assessed as accumulation at G2/M phase at 5 times IC50 by flow cytometry. Type of experiment: functional. (In general: A flow cytometer gives signals particle by particle.)

Structures are written as SMILES. Active and inactive are the calls of the source. The rule behind the calls is not given here.

As for `COC(=O)Nc1nc2cc(C(=O)c3cccs3)ccc2[nH]1`, the outcome in [1] was Active.

Consider `COc1ccc(-c2c3c(c(OC)c4c2OCO4)[C@H]([C@H]2OC(=O)c4c2ccc(OC)c4OC)N(C)CC3)cc1`, for which the IC50 in experiment [2] is 11.3 µM; in [3] it was 12.6 µM; in experiment [4], 55.6 µM; in experiment [5], 47.8 µM; in experiment [6] it was > 200 µM; in experiment [7], > 200 µM. Further, the IC50 in experiment [8] was 15.1 µM; in experiment [9], 28.8 µM; in experiment [10] it was > 100 µM; in experiment [11] it was 25.8 µM.

Regarding `COc1ccccc1-c1c2c(c(OC)c3c1OCO3)[C@H]([C@H]1OC(=O)c3c1ccc(OC)c3OC)N(C)CC2`, the IC50 was > 400 µM in experiment [12]; 33.6 µM in experiment [2]; 13.8 µM in experiment [3]; 90.9 µM in experiment [4]; 72.7 µM in experiment [5]; > 200 µM in experiment [6]. For the same molecule, the IC50 in [13] is > 400 µM; in experiment [7], 42.4 µM; in [14], > 400 µM; in experiment [8], 22.2 µM; in experiment [15] it was 30.8 µM; in experiment [9], 57.1 µM. Moreover, the results for the IC50 in experiment [10] and in experiment [11] were 59.7 µM and 6.9 µM, respectively. The same molecule came in with an inhibition in [16] of 13%.

Consider `COc1ccc2c(c1OC)C(=O)O[C@@H]2[C@H]1c2c(cc3c(c2OC)OCO3)CCN1C` [NOSCAPINE], for which the IC50 in [12] is > 400 µM; in experiment [13] it was 170 µM. The molecule also registered an inhibition in [16] of 44%.

As to `COc1ccc2c(c1OC)C(=O)O[C@@H]2[C@H]1c2c(c(-c3ccc4ccccc4c3)c3c(c2OC)OCO3)CCN1C`, the IC50 is 20 µM in experiment [2]; 30.8 µM in experiment [3]; 67 µM in [4]; 58.5 µM in experiment [5]; > 200 µM in experiment [6]; > 200 µM in experiment [7]. The IC50 in experiment [8] stood at 8.4 µM; in experiment [15], 27.4 µM; in [9], 60.3 µM; in [10], 48.1 µM; in experiment [11], 23.3 µM.

With `COc1ccc(/C=C\c2cc(OC)c(OC)c(OC)c2)cc1O` [COMBRETASTATIN A4], the Activity in experiment [17] was 46%; in [18] it was >80%.

One may read the IC50 as the concentration at which inhibition is half-maximal. As a reminder, the inhibition is the drop in the measured response relative to a control, in per cent.
